The source made the active and inactive calls. The rule behind the calls is not given here.
Assays:
[1] = system: MDA-MB-231; test: Induction of apoptosis in human MDA-MB-231 cells assessed as early apoptotic cells at 0.15 uM incubated for 72 hrs by annexin V-FITC staining based flow cytometry (reference value: 3.42%); format: functional
[2] = system: MDA-MB-231; test: Induction of apoptosis in human MDA-MB-231 cells assessed as late apoptotic cells at 0.6 uM incubated for 72 hrs by annexin V-FITC staining based flow cytometry (reference value: 1.67%); format: functional
[3] = system: MDA-MB-231; test: Induction of DNA damage in human MDA-MB-231 cells assessed as increase in tail DNA measured at 0.15 to 0.6 uM after 72 hrs by neutral comet assay; format: functional, cell-based; settings: dose 0.15-0.6 µM
Summary of the method: (§1)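 Neutral comet assay for double-strand breaks in MDA-MB-231 cells incubated 72 h; head DNA%, tail DNA%, tail moment and Olive tail moment scored, the moments in arbitrary units; mean ± SD of three independent experiments, p < 0.05 versus control.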

[4] = system: MDA-MB-231; test: Induction of apoptosis in human MDA-MB-231 cells assessed as viable cells at 0.3 uM incubated for 72 hrs by annexin V-FITC staining based flow cytometry (reference value: 93.86%); format: functional; settings: read-out: Activity
[5] = system: MDA-MB-231; test: Induction of DNA damage in human MDA-MB-231 cells assessed as increase in tail moment measured at 0.15 to 0.6 uM after 72 hrs by neutral comet assay; format: functional, cell-based; settings: dose 0.15-0.6 µM; summary of the method: as §1
[6] = system: MDA-MB-231; test: Induction of apoptosis in human MDA-MB-231 cells assessed as late apoptotic cells at 0.3 uM incubated for 72 hrs by annexin V-FITC staining based flow cytometry (reference value: 1.67%); format: functional
[7] = system: MDA-MB-231; test: Induction of ROS generation in human MDA-MB-231 cells at 0.6 uM incubated for 72 hrs by DCFH-DA staining-based flow cytometric analysis (reference value: 3.04 %); format: functional
Summary of the method: (§2)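 MDA-MB-231 cells exposed 72 h, then loaded with DCFH-DA and read on a FACScan flow cytometer as percent DCFH-DA-positive cells against DMSO-treated control; mean ± SD of three independent experiments.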

[8] = system: MDA-MB-231; test: Induction of cell cycle arrest in human MDA-MB-231 cells assessed as accumulation of cells at S phase at 0.3 uM after 72 hrs by propidium iodide staining based flow cytometry (reference value: 37.12 %); format: functional
Summary of the method: (§3)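 Cell cycle: MDA-MB-231 cells held 72 h at 0, 0.15, 0.3 or 0.6 μM, harvested, PI-stained and analysed by flow cytometry for G1, S and G2/M percentages.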

[9] = system: MDA-MB-231; test: Induction of apoptosis in human MDA-MB-231 cells assessed as necrotic cells at 0.15 uM incubated for 72 hrs by annexin V-FITC staining based flow cytometry (reference value: 1.05%); format: functional
[10] = system: MDA-MB-231; test: Induction of apoptosis in human MDA-MB-231 cells assessed as necrotic cells at 0.6 uM incubated for 72 hrs by annexin V-FITC staining based flow cytometry (reference value: 1.05%); format: functional
[11] = system: MDA-MB-231; test: Induction of cell cycle arrest in human MDA-MB-231 cells assessed as accumulation of cells at G2/M phase at 0.15 uM after 72 hrs by propidium iodide staining based flow cytometry (reference value: 10.90 %); format: functional; summary of the method: as §3
[12] = system: MCF7; test: Antiproliferative activity against human MCF7 cells assessed as reduction in cell viability incubated for 72 hrs by CCK-8 assay; format: functional, cell-based; settings: MCF7, 72 h
Summary of the method: (§4)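 CCK-8 viability assay on MCF-7 or MDA-MB-231 cells after 72 h compound exposure; IC50 taken as half inhibitory concentration, reported as mean ± SD of three independent experiments.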

[13] = system: MDA-MB-231; test: Induction of apoptosis in human MDA-MB-231 cells assessed as late apoptotic cells at 0.15 uM incubated for 72 hrs by annexin V-FITC staining based flow cytometry (reference value: 1.67%); format: functional
[14] = system: MDA-MB-231; test: Induction of DNA damage in human MDA-MB-231 cells assessed as double-strand DNA breaks measured at 0.15 to 0.6 uM after 72 hrs by neutral comet assay; format: functional, cell-based; settings: dose 0.15-0.6 µM; summary of the method: as §1
[15] = system: MDA-MB-231; test: Induction of apoptosis in human MDA-MB-231 cells assessed as necrotic cells at 0.3 uM incubated for 72 hrs by annexin V-FITC staining based flow cytometry (reference value: 1.05%); format: functional
[16] = system: MDA-MB-231; test: Induction of cell cycle arrest in human MDA-MB-231 cells assessed as accumulation of cells at G1 phase at 0.6 uM after 72 hrs by propidium iodide staining based flow cytometry (reference value: 51.97 %); format: functional; summary of the method: as §3
[17] = system: MDA-MB-231; test: Induction of cell cycle arrest in human MDA-MB-231 cells assessed as accumulation of cells at S phase at 0.15 uM after 72 hrs by propidium iodide staining based flow cytometry (reference value: 37.12 %); format: functional; summary of the method: as §3
[18] = system: MDA-MB-231; test: Induction of DNA damage in human MDA-MB-231 cells assessed as increase olive tail moment measured at 0.15 to 0.6 uM after 72 hrs by neutral comet assay; format: functional, cell-based; settings: dose 0.15-0.6 µM; summary of the method: as §1
[19] = system: MDA-MB-231; test: Induction of cell cycle arrest in human MDA-MB-231 cells assessed as accumulation of cells at G1 phase at 0.3 uM after 72 hrs by propidium iodide staining based flow cytometry (reference value: 51.97 %); format: functional; summary of the method: as §3
[20] = system: MDA-MB-231; test: Antiproliferative activity against human MDA-MB-231 cells assessed as reduction in cell viability incubated for 72 hrs by CCK-8 assay; format: functional, cell-based; settings: MDA-MB-231, 72 h; summary of the method: as §4
[21] = system: MDA-MB-231; test: Induction of cell cycle arrest in human MDA-MB-231 cells assessed as accumulation of cells at G2/M phase at 0.3 uM after 72 hrs by propidium iodide staining based flow cytometry (reference value: 10.90 %); format: functional; summary of the method: as §3
[22] = system: MDA-MB-231; test: Antiinvasive activity against human MDA-MB-231 cells assessed as reduction in invasion incubated for 24 hrs by crystal violet staining based transwell assay; format: functional, cell-based; settings: dose microM <=0.6, time 24.0 hrs
Summary of the method: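 Transwell: MDA-MB-231 cells seeded in chambers with 0, 0.15, 0.3 or 0.6 μM for 24 h; cells crossing stained with crystal violet, imaged and counted; mean ± SD of three independent experiments.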

[23] = Nitric oxide releasing activity assessed as amount of NO release measured up to 24 hrs by Griess assay; format: functional; settings: time hrs <=24
Summary of the method: (§5)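 Griess assay measuring NO released by compounds in vitro over time; values are averages of three independent experiments.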

[24] = system: MDA-MB-231; test: Induction of apoptosis in human MDA-MB-231 cells assessed as early apoptotic cells at 0.6 uM incubated for 72 hrs by annexin V-FITC staining based flow cytometry (reference value: 3.42%); format: functional
[25] = system: MDA-MB-231; test: Inhibition of cell adhesion in human MDA-MB-231 cells measured for 24 hrs by phase-contrast microscope method; format: functional, cell-based; settings: dose 0.15-0.6 µM
Summary of the method: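 Adhesion: MDA-MB-231 cells incubated with 0, 0.15, 0.3 or 0.6 μM, non-adherent cells washed off with PBS, attached cells counted by phase contrast microscopy; mean ± SD of three independent experiments.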

[26] = system: MDA-MB-231; test: Induction of apoptosis in human MDA-MB-231 cells assessed as viable cells at 0.6 uM incubated for 72 hrs by annexin V-FITC staining based flow cytometry (reference value: 93.86%); format: functional; settings: read-out: Activity
[27] = system: MDA-MB-231; test: Induction of ROS generation in human MDA-MB-231 cells incubated for 72 hrs by DCFH-DA staining-based flow cytometric analysis relative to control; format: functional, cell-based; settings: dose microM <=0.6, time 72.0 hrs; summary of the method: as §2
[28] = system: MDA-MB-231; test: Induction of apoptosis in human MDA-MB-231 cells assessed as early apoptotic cells at 0.3 uM incubated for 72 hrs by annexin V-FITC staining based flow cytometry (reference value: 3.42%); format: functional
[29] = Nitric oxide releasing activity assessed as amount of NO release measured at 3 hrs by Griess assay; format: functional; summary of the method: as §5
[30] = system: MDA-MB-231; test: Induction of cell cycle arrest in human MDA-MB-231 cells assessed as accumulation of cells at S phase at 0.6 uM after 72 hrs by propidium iodide staining based flow cytometry (reference value: 37.12 %); format: functional; summary of the method: as §3
[31] = system: MDA-MB-231; test: Induction of cell cycle arrest in human MDA-MB-231 cells assessed as accumulation of cells at G1 phase at 0.15 uM after 72 hrs by propidium iodide staining based flow cytometry (reference value: 51.97 %); format: functional; summary of the method: as §3
[32] = system: MDA-MB-231; test: Induction of apoptosis in human MDA-MB-231 cells assessed as viable cells at 0.15 uM incubated for 72 hrs by annexin V-FITC staining based flow cytometry (reference value: 93.86%); format: functional; settings: read-out: Activity
[33] = system: MDA-MB-231; test: Induction of DNA damage in human MDA-MB-231 cells assessed as reduction in head DNA measured at 0.15 to 0.6 uM after 72 hrs by neutral comet assay; format: functional, cell-based; settings: dose 0.15-0.6 µM; summary of the method: as §1
[34] = system: MDA-MB-231; test: Inhibition of cell migration in human MDA-MB-231 cells assessed as inhibition of wound healing rate measured for 24 hrs by phase contrast microscopy; format: functional, cell-based
Summary of the method: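 Wound-healing: scratches made with pipette tips across MDA-MB-231 monolayers, then 24 h incubation at 0, 0.15, 0.3 or 0.6 μM; closure imaged by phase contrast microscopy and expressed as wound-healing rate; mean ± SD of three independent experiments.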

[35] = system: MDA-MB-231; test: Induction of cell cycle arrest in human MDA-MB-231 cells assessed as accumulation of cells at G2/M phase at 0.6 uM after 72 hrs by propidium iodide staining based flow cytometry (reference value: 10.90 %); format: functional; summary of the method: as §3

In the case of COc1ccc(-c2nc(C(=O)NCCCOc3no[n+]([O-])c3S(=O)(=O)c3ccccc3)cc3c2[nH]c2ccccc23)cc1, the Activity [1] is reported as 8.28%, the Activity [2] is reported as 24.3% and the Activity [3] is reported as “Active”. For the same compound, the viability at 0.3 µM [4] was 72.3%, the Activity [5] was “Active” and the Activity [6] was 9.92%. It also gave an Activity [7] of 51.62%, an Activity [8] of 37.2% and an Activity [9] of 3.68%. It also gave an Activity [10] of 1.61%, an Activity [11] of 13.64% and an IC50 [12] of 890 nM. The Activity [13] was 4.39%, the Activity [14] was “Active” and the Activity [15] was 3.7%. The Activity [16] was 40.59%, the Activity [17] was 35.82% and the Activity [18] was “Active”. It also gave an Activity [19] of 42.88%, an IC50 [20] of 620 nM and an Activity [21] of 19.92%. For the same compound, the Activity [22] was “Active”, the Activity [23] was “Active” and the Activity [24] was 29.88%. For the same compound, the inhibition [25] was “Dose-Dependent Effect”, the viability at 0.6 µM [26] was 44.2% and the Activity [27] was “Dose-Dependent Effect”. The Activity [28] was 14.07%, the Activity [29] was 65 µM/L and the Activity [30] was 35.87%. For the same compound, the Activity [31] was 50.54%, the viability at 0.15 µM [32] was 83.6% and the Activity [33] was “Active”. For the same compound, the inhibition [34] was “Dose-Dependent Effect” and the Activity [35] was 23.54%.

— ChEMBL document CHEMBL4814000, “Discovery of β-carboline-(phenylsulfonyl)furoxan hybrids as potential anti-breast cancer agents” (Bioorg Med Chem Lett, 2021)
